Laboratory results as given in publication PMC4062594 (Nature chemical biology, 2014).
Changes are numbered by the printed parent chain. “Also recorded” adds a separate entry of the source.

How the values were obtained:
PTP1B1-405 = molecular target: T1, PTP1B1-405 (Homo sapiens, UniProt P18031); experiment: PTP assay with DiFMUP substrate; type: biochemical
T1 sequence (P18031 1-405): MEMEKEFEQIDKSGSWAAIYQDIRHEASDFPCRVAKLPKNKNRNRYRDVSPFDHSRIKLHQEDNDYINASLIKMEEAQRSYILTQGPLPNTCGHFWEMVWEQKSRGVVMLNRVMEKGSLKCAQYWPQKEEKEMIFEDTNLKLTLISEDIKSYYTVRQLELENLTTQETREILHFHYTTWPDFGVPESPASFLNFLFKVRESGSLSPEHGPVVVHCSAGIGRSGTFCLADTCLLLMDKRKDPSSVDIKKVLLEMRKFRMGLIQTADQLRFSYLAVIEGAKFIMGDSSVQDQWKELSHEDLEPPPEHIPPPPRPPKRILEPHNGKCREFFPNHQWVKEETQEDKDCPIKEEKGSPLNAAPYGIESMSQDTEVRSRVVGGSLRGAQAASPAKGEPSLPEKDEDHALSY

PTP1B1-321 [1] = molecular target: T2, PTP1B1-321 (Homo sapiens, UniProt P18031); experiment: Direct binding assay with [3H]-MSI-1436; conditions: scintillation counting
T2 sequence (P18031 1-321): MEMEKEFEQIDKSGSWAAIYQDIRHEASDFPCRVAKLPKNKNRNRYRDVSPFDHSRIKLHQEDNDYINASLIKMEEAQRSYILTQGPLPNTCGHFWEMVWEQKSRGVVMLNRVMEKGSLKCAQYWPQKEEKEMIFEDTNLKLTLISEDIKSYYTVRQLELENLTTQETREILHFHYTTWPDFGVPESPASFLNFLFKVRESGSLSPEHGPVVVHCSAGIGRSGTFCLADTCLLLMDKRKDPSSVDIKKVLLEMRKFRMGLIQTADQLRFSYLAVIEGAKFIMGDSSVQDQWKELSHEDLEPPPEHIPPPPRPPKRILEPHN
Outline: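 Protein was captured on Ni-NTA beads (10 min, 25°C) and washed three times with buffer containing 150 mM NaCl. Bound ligand was measured by scintillation and bead-bound protein by BCA. Free ligand was calculated as total minus bound, for Scatchard analysis.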

CFP-PTP1B1-321-YFP = molecular target: T3, CFP-PTP1B1-321-YFP (Homo sapiens, UniProt P18031); experiment: Intramolecular FRET titration; type: binding; conditions: excitation at 440 nm, 0–5 μM MSI-1436
T3 sequence (P18031 1-321): T2 sequence (P18031 1-321)

PTP1B1-405 L192A/S372P = molecular target: T4, PTP1B1-405 L192A/S372P (Homo sapiens, UniProt P18031, L192A/S372P); experiment: PTP assay, double point mutant; type: biochemical
T4 sequence (P18031 1-405 L192A/S372P): T1 sequence (P18031 1-405) with L192A, S372P
Outline: (§1)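 Continuous fluorescence PTP assay with 10 nM purified PTP1B and 10 μM DiFMUP substrate. Emission at 450 nm was monitored for 20 minutes.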

PTP1B (1-367) = molecular target: T5, PTP1B (1-367) (Homo sapiens, UniProt P18031); experiment: PTP assay, truncation mutant; type: biochemical; conditions: similar to PTP1B1-321
T5 sequence (P18031 1-367): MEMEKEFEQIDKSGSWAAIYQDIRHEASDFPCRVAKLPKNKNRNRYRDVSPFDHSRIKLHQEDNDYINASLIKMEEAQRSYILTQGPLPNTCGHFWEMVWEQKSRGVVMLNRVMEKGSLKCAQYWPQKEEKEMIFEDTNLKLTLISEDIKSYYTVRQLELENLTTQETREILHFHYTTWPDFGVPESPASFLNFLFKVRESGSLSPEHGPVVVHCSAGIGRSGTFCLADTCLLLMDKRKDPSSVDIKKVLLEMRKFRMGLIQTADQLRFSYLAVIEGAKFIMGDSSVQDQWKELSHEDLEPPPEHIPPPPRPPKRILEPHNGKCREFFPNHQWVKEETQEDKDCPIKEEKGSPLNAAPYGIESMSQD
Outline: as §1

[2] = system: PTP1B V370, S372 and R373 to alanine; experiment: PTP assay, alanine point mutants; type: biochemical, human; conditions: data not shown
PTP1B1-321 [3] = molecular target: T2, PTP1B1-321; experiment: Binding of recombinant protein to bead-immobilized compound; conditions: in vitro
Outline: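 Beads were washed in the same buffer plus 0.01% NP-40 and 1% glycerol, then heat-eluted in SDS sample buffer. Eluates were run on 10% SDS-PAGE and stained with Coomassie or silver.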

10A.B2 cells = experiment: Cell migration assay; type: cell-based; conditions: 2D culture, similar extent to PTP1B-directed shRNA
SKBR3 cells = experiment: Cell migration assay; type: cell-based; conditions: HER2-positive, MSI-1436 5 µM
[4] = system: panel of breast cancer cells; experiment: Annexin/PI staining; type: cell-based; conditions: cells sensitive to Lapatinib
Outline: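 Cells (1 × 10^5) plated in 6-well plates in growth medium, left untreated or given test compound at 2 and 5 μM. Stained with annexin and PI per kit instructions, then analysed by flow cytometry.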

MCF10A-NeuNT cells = experiment: Cell migration with PTP1B knock-down and re-expression; type: cell-based
Outline: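 MCF10A-NeuNT cells carried doxycycline-inducible control or PTP1B shRNA miRs; doxycycline (500 ng/mL) was added 12 h after seeding and refreshed every 12 h. Cells were transfected 24 h with wild type or L192A/S372P PTP1B, then left untreated or given test compound (1 or 2 μM). Cells were run in Matrigel invasion chambers (8.0 μm pores) for 24–48 h, and migrated cells were Giemsa-stained and counted. Three experiments, in duplicate.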

[5] = system: tyrosine phosphorylation-dependent signaling in tumors; experiment: Immunoblotting of tumor lysates from NDL2 mice; type: in vivo; conditions: tumor samples from treated NDL2 animals
Outline: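 Tumours from treated NDL2 mice were dissected free of connective tissue, ground under liquid nitrogen and lysed 30 min on ice. Lysis buffer: HEPES pH 7.4, glycerol, Triton X-100, NaCl, EGTA, 1 mM orthovanadate, 20 mM NaF, protease inhibitors. Lysates were cleared at 12,000 x g, 15 min, 4 °C. Lysate (20 μg) was blotted with anti-phosphotyrosine (4G10), anti-p62DOK and anti-phospho-Erk, then stripped and reprobed with total-protein antibodies.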

CC(C)[C@@H](CC[C@@H](C)[C@H]1CC[C@H]2[C@@H]3[C@H](O)C[C@H]4C[C@@H](NCCCNCCCCNCCCN)CC[C@]4(C)[C@H]3CC[C@]12C)OS(=O)(=O)O [MSI-1436, Trodusquemine]
mode of inhibition (PTP1B1-405): reversible non-competitive inhibitor | stoichiometry (PTP1B1-321 [1]): 1 mol/mol | FRET (CFP-PTP1B1-321-YFP): did not result in FRET | inhibition by MSI-1436 (PTP1B1-405 L192A/S372P): complete loss of inhibition; also recorded: insensitive to MSI-1436 | inhibitory potency compared to PTP1B1-405 and PTP1B1-394 (PTP1B (1-367)): lower | effect of alanine mutations on inhibition by MSI-1436 [2]: did not affect | binding to bead-immobilized compound (PTP1B1-321 [3]): bound | migration (10A.B2 cells): inhibited migration | migration (SKBR3 cells): attenuated migration | apoptosis [4]: limited effect on apoptosis | migration (MCF10A-NeuNT cells; PTP1B knock-down, reconstituted with PTP1B-L192A/S372P, MSI-1436 1 or 2 μM): no longer sensitive | migration (MCF10A-NeuNT cells; PTP1B knock-down, reconstituted with wild type PTP1B, MSI-1436 1 or 2 μM): remained sensitive to inhibition | migration (MCF10A-NeuNT cells; absence of doxycycline (endogenous PTP1B)): attenuated | phosphorylation of p44/42 MAP kinase [5]: decrease | tyrosine phosphorylation of p62DOK [5]: significant increase
